Screens as filed in PubChem BioAssay.
NPY-Y2 PAM-ag – potentiators or agonists of human neuropeptide Y receptor Y2 | P49146 | cells expressing NPY-Y2, potentiator/agonist read-out | activation, % at 3.6 µM | 220,000 compounds, 0.45% hits; in the data active means activation above about 27%;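 further: cells stimulated with NPY near EC25 plus isoproterenol at EC100; 0% = vehicle plus submaximal agonist and 100% = vehicle plus saturating agonist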
Target sequence (P49146 whole entry, looked up): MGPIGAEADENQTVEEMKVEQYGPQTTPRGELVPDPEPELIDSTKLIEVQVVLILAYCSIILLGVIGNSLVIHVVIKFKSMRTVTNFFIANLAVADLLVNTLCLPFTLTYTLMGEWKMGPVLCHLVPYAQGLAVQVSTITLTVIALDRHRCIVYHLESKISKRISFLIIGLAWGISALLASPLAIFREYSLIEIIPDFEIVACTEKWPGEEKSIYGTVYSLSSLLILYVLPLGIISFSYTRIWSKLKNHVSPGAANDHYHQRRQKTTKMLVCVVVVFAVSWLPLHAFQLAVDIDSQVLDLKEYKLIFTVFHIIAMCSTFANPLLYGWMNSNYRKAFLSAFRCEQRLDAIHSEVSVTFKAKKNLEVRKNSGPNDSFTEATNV
MT stabilizer – stabilizes microtubules in HeLa cells | HeLa tubulin immunostaining HCS, 24 h; share of cells brighter than vehicle mean+2SD | 200,000 compounds, 0.83% hits | AID 2205 | % tubulin-high responders, % at 10 µM;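 active means plate Z-score above 3 for both tubulin-high and condensed-nucleus cell shares, with cell loss under 80%, at 10 µM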;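 further: anti alpha tubulin signal scored within the nucleus-defined area of each cell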
b-catenin transl – alters nuclear translocation of beta-catenin in HeLa cells. immunofluorescence imaging. nuclear translocation activity, % at 5 µM. 190,000 compounds, 0.3% hits. AID 1665;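 active means nuclear translocation activity above 50% at 5 µM, with a well cell count of 50 or more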;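 further: per-cell ratio of nuclear to cytoplasmic median beta-catenin stain intensity; plate controls were DMSO negative control for no effect and GSK-3 inhibitor IX positive control for full effect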
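Signal – beta-catenin immunofluorescence imaging with DAPI · Test system – human HeLa cell line · Dosing – 5 µM primary single dose, 0.1% DMSO, 0.02–20 µM confirmation series · Measure – % activation, nuclear-to-cytoplasmic median beta-catenin signal ratio per cell · Incubation – 24 h compound exposure at 37°C, 5% CO2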
NPY-Y1 PAM-ag – potentiates or activates human NPY-Y1 receptor. P25929. NPY-Y1 expressing cells, potentiator/agonist activation. activation, % at 3.6 µM. 220,000 compounds, 0.37% hits; in the data active means activation above about 33%, passing the limit was not always enough;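 further: cells stimulated with NPY at EC10 then isoproterenol at EC100; 0% = low agonist plus stimulus and 100% = saturating agonist plus stimulus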
Target sequence (P25929 whole entry, looked up): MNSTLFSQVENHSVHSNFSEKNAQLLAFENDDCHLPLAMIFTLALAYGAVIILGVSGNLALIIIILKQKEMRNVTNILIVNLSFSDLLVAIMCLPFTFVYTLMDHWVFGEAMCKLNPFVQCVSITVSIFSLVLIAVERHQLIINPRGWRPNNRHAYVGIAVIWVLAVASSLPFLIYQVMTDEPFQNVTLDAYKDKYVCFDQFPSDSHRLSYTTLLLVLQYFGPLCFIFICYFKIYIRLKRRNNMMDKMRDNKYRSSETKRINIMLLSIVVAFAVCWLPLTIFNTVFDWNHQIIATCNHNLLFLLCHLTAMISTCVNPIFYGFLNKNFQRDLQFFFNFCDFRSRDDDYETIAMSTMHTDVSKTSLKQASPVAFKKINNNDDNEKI
NPY-Y1 antag – blocks the human neuropeptide Y Y1 receptor; P25929; HEK293-CNG Y1 cells, membrane potential fluorescence; NPY at EC95, then isoproterenol; inhibition, % at 3.6 µM; 200,000 compounds, 1% hits; AID 1040;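 active means inhibition above the campaign mean inhibition of all tested compounds plus 3 SD, cut at about 20% in these data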;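 further: 0% = DMSO wells given NPY plus isoproterenol and 100% = isoproterenol alone without NPY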
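Material: HEK293 Y1/CNG channel cell line | Also added: NPY (25 nM), isoproterenol (1 µM), Ro 20-1724 (25 µM) | Compound: One concentration, 3.6 µM, in 0.4% DMSO | Schedule: 3 h dye uptake, 1 h room-temperature compound, 45 min post-isoproterenol | Signal: Membrane-potential fluorescent dye readout | Read-out: % inhibition of NPY effect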
NPY Y2 blocker – NPY-Y2 (human) receptor antagonism. inhibition, % at 2.7 µM. P49146. NPY-Y2 expressing cells, antagonist mode. 140,000 compounds, 0.99% hits. AID 793; in the data active means inhibition above about 17%;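 further: 0% = vehicle with agonist challenge and 100% = reference antagonist with challenge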
NPY-Y1 antag ct – antagonizes human NPY-Y1, counter-screen to NPY-Y2 antagonists | shares compounds with NPY Y2 blocker | 710 compounds, 19% hits | AID 1256 | cell-based NPY-Y1 antagonism counterscreen | inhibition, % at 3.6 µM; in the data active means inhibition above about 20%;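 further: cells challenged with NPY then isoproterenol with cAMP sensed through a CNG channel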
NPY-Y2 ant conf – confirmation of human neuropeptide Y receptor Y2 antagonists; shares compounds with NPY Y2 blocker; HEK293 NPY-Y2 CNG channel, membrane potential fluorescence; inhibition, % at 2.8 µM; 710 compounds, 32% hits; AID 1257;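 active means mean inhibition of triplicate wells above the hit cutoff set in the primary screen, cut at about 17% in these data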;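 further: 0% = DMSO with NPY challenge and 100% = BIIE0246 high control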
Active calls of the source: *; nt = no result shown; ! = not confirmed by another sample. Most compounds without a hit are left out; they make up all but 2.6% or so of the library.

SMILES | NPY-Y2 PAM-ag | MT stabilizer | b-catenin transl | NPY-Y1 PAM-ag | NPY-Y1 antag | NPY Y2 blocker | NPY-Y1 antag ct | NPY-Y2 ant conf
COc1ccc(CNC(=O)C2=C(C)C(=O)OC23CCC(C)CC3)cc1 (centres undefined) | -12 | 2 | -2 | -3 | 0 | -3 | nt | nt
Cn1c(CSc2nc3ccccc3s2)n[nH]c1=S | -21 | 4 | 0 | -31 | 12 | 7 | nt | nt
CC(=O)N/N=C/c1ccc(OCCOc2ccc(Br)cc2)cc1 | 13 | 5 | -2 | -21 | 2 | 1 | nt | nt
COc1cc(/C=N/NC(=O)Nc2cccc3nsnc23)cc(OC)c1OC | 2 | 2 | -1 | 12 | -2 | 2 | nt | nt
COc1ccccc1Oc1ccc2c(c1)C(=O)N(c1ccc(O)cc1)C2=O | 23 | 4 | -7 | 19 | 4 | 18* | 4 | 14
CN(C(=O)c1ccccc1Cl)C1CCCCC1 | 6 | 3 | 0 | 31 | 6 | 4 | nt | nt
CC(=O)N(C(C)=O)N1C(=O)C2C3c4ccccc4C(c4ccccc43)C2C1=O (centres undefined) | -2 | 1 | 0 | 2 | -1 | nt | nt | nt
O=C(OCCN1C(=O)c2cccc3c(N4CCOCC4)ccc(c23)C1=O)c1cccc(Cl)c1 | 1 | 16* | 56* | 6 | 2 | 20* | 29* | 40*
COc1cc([N+](=O)[O-])ccc1NC(=O)CCCOc1ccccc1 | -28 | 2 | 2 | -33 | 7 | 22* | 7 | 10
CCCCNC(=O)c1onc(CSc2cc(C)ccc2C)c1C(=O)O | -20 | 3 | 4 | -24 | 18 | 21* | 31* | 25*
COc1ccc(C2(CNC(=O)c3cccc([N+](=O)[O-])c3)CCOCC2)cc1 | -3 | 2 | -1 | -26 | -4 | 17* | -1 | 3
Cc1ccc(C=Nc2ccccc2C(=O)Nc2ccccc2)cc1 | -13 | 4 | -2 | 14 | -2 | 0 | nt | nt
O=C(CSc1nnc(-c2ccccc2)n1-c1ccccc1)c1ccc[nH]1 | 14 | 6 | -1 | 20 | 2 | 4 | nt | nt
CCOc1ccc(NC(=O)C2(c3ccc(OC)c(OC)c3)CCCC2)cc1 | -2 | 4 | 0 | -16 | 8 | 27* | 4 | 3
Cc1nc(NC(=O)CSc2nnc(Cn3nnc4ccccc43)n2C)sc1C | 7 | 2 | 2 | 7 | 9 | -2 | nt | nt
CCOC(=O)Cn1nc(-c2ccccc2)c2cnc3ccc(CC)cc3c21 | 6 | 3 | -4 | 2 | 4 | 26* | 20 | 13
CCOc1nc(SCCOc2ccccc2)nc(N(C)C)n1 | -8 | 4 | nt | -20 | 0 | 23* | 10 | 13
CCC(c1nnnn1Cc1ccc2c(c1)OCO2)N1CCN(c2ccc(F)cc2)CC1 (centres undefined) | 9 | 2 | -1 | 1 | 15 | 19* | 8 | 8
COc1ccccc1N1CCN(CC(O)COc2cccc3ccccc23)CC1 (centres undefined) | 66*! | 4 | 3 | 88* | -7 | 6 | nt | nt
CCN(CC)c1ccc(Nc2nc(N3CCOCC3)c3ccccc3n2)cc1 | 18 | 2 | -2 | 32 | 1 | 7 | nt | nt
CCN=C1S/C(=C\c2ccc(O)c(OCC)c2)C(=O)N1CC | -7 | 6 | 10 | -19 | 1 | 3 | nt | nt
NC(=O)c1ccc(OCC(F)(F)C(F)(F)C(F)(F)C(F)(F)C(F)(F)C(F)F)cc1 | -10 | 4 | 2 | 17 | -6 | 3 | nt | nt
Cc1ccc(N=C2NC(=O)/C(=C/C=C/c3ccco3)S2)cc1 | 1 | 2 | 6 | -4 | 2 | 5 | nt | nt
CCC(C)NS(=O)(=O)c1ccc(NC(=O)C(Sc2ccccc2)c2ccccc2)cc1 (centres undefined) | 11 | 6 | 0 | 26 | -2 | -4 | nt | nt
COc1ccc(Cl)cc1NC(=O)c1c(-c2ccccc2)noc1C | -3 | 3 | nt | -17 | 18 | 25* | 19 | 10
SMILES | NPY-Y2 PAM-ag | MT stabilizer | b-catenin transl | NPY-Y1 PAM-ag | NPY-Y1 antag | NPY Y2 blocker | NPY-Y1 antag ct | NPY-Y2 ant conf
Nc1c(C(=O)NCc2ccc3c(c2)OCO3)c2nc3ccccc3nc2n1CCCN1CCOCC1 | -5 | 5 | 11 | -10 | 12 | 19* | 17 | 7
COCCCNCCCOc1ccc(C)cc1Br | -2 | 4 | -2 | -28 | 12 | 2 | nt | nt
Clc1ccc(-c2nnc(CSc3nnc(-c4cccs4)n3Cc3ccccc3)o2)cc1 | 19 | 3 | -5 | -12 | 15 | 25* | 23* | 5
COc1ccc(/C=C2\CCc3ccccc3C2=O)cc1Cn1nc(C)cc1C | -10 | 3 | -10 | 9 | 8 | 18* | 9 | 4
Cc1ccc(S(=O)(=O)NC2c3cccc4cccc(c34)C2Sc2nncn2C)cc1 (centres undefined) | 1 | 2 | 0 | 7 | 4 | 21* | 1 | -1
CC(=O)c1cc2c(cc1NC(=O)CN1CCCCC1C)OCO2 (centres undefined) | 12 | 1 | nt | -19 | 4 | 6 | nt | nt
Cc1cc(C)c(C(=O)CSc2nnc(N)s2)c(C)c1 | -1 | 5 | -1 | -5 | 1 | nt | nt | nt
CC1CCN(c2ccccc2NC(=S)NC(=O)c2cccs2)CC1 | 0 | 2 | -1 | -36 | 7 | 21* | 20* | 15
COc1ccc(C2c3c(-c4ccccc4O)n[nH]c3C(=O)N2CCc2ccc(OC)c(OC)c2)cc1 (centres undefined) | -5 | 2 | nt | -10 | -5 | 3 | nt | nt
CCCC1CCc2c(sc(NC(=O)OCC)c2C#N)C1 (centres undefined) | 2 | 52* | 0 | 17 | 3 | 2 | nt | nt
CCCn1c(SCC(=O)Nc2ccccc2C(=O)OC)nc2c1c(=O)n(C)c(=O)n2C | 0 | 2 | 0 | 3 | -2 | 3 | nt | nt
Cc1cccc(OCCCOc2cccc3cccnc23)c1C | -21 | 1 | 1 | -11 | 10 | 21* | 7 | 10
Nc1nonc1-c1nc2ccccc2n1Cc1ccc(F)cc1Cl | -27 | 3 | 4 | -61 | 16 | 25* | 45* | 51*
Cc1ccc(NC(=O)/C(Cl)=C/c2ccccc2)cc1C | -12 | 3 | -1 | -18 | 12 | 5 | nt | nt
CCN=C1S/C(=C\c2cc(OCC)c(O)cc2Br)C(=O)N1CC | 7 | 2 | nt | -28 | 15 | 27* | 25* | 43*
CCCc1nc(SCc2ccc(Cl)cc2Cl)n[nH]1 | -4 | 2 | nt | -32 | 2 | 18* | 3 | 7
CC(NC(=O)c1ccc(N(C)C)cc1)C1CC2CCC1C2 (centres undefined) | 4 | 1 | 2 | 4 | -3 | 1 | nt | nt
Cc1ccc(C)c(OCc2nc3ccc(S(=O)(=O)Nc4c(C)n(C)n(-c5ccccc5)c4=O)cc3[nH]2)c1 | -2 | 4 | 1 | 10 | 1 | nt | nt | nt
O=C1OCCC1Sc1nc2cc(Cl)ccc2s1 (centres undefined) | -24 | 2 | 0 | -21 | 16 | 23* | 10 | 12
